Measured values published in ChEMBL document CHEMBL1154066, “Synthesis, physicochemical properties and antimicrobial activity of some new benzimidazole derivatives” (2009).
≈ marks a conversion by molar mass, not a printed value.

Legend:
Staphylococcus aureus = assay: Antibacterial activity against Staphylococcus aureus ATCC 29213 after 20 hrs by two fold dilution method; format: functional; conditions: ATCC 29213, 20 h
Method in brief: (§1)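 Twofold agar dilution in Mueller–Hinton agar. Compounds were dissolved in DMSO and diluted into the medium at final 128–1 µg/mL. The inoculum was 10^4 CFU/plate, and a medium-plus-DMSO plate served as negative control. Plates were incubated at 35 °C for 20 h. MIC was taken as the lowest concentration giving complete growth inhibition. Experiments were run three times.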

Bacillus subtilis = assay: Antibacterial activity against Bacillus subtilis MTCC 121 after 20 hrs by two fold dilution method; format: functional; conditions: MTCC 121, 20 h; method in brief: as §1
Streptococcus mutans = assay: Antibacterial activity against Streptococcus mutans MTCC 890 after 20 hrs by two fold dilution method; format: functional; conditions: MTCC 890, 20 h; method in brief: as §1
Escherichia coli = assay: Antibacterial activity against Escherichia coli ATCC 25922 after 20 hrs by two fold dilution method; format: functional; conditions: ATCC 25922, 20 h; method in brief: as §1
Pseudomonas aeruginosa = assay: Antibacterial activity against Pseudomonas aeruginosa MTCC 741 after 20 hrs by two fold dilution method; format: functional; conditions: MTCC 741, 20 h; method in brief: as §1
Salmonella typhi = assay: Antibacterial activity against Salmonella typhi MTCC 733 after 20 hrs by two fold dilution method; format: functional, Salmonella enterica subsp. enterica serovar Typhi; conditions: Salmonella enterica, MTCC 733, 20 h
Method in brief: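 Twofold agar dilution in Mueller–Hinton agar. Compounds dissolved in DMSO and diluted into medium to final 128–1 µg/mL; medium with DMSO at the same dilution as negative control. Inoculum 10^4 CFU/plate; incubated 35 °C for 20 h. MIC taken as lowest concentration giving complete growth inhibition, in µg/mL. Ampicillin and ciprofloxacin as references; three independent experiments.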

Candida albicans [1] = assay: Antifungal activity against Candida albicans MTCC 1637 at 300 ug/disk after 7 days by disk diffusion method; format: functional; conditions: MTCC 1637, 168 h, read-out: IZ
Method in brief: (§2)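 Disc diffusion on Mueller–Hinton agar seeded with a standardized suspension, following NCCLS. Sterile 6 mm paper discs held 300 µg of test compound, amphotericin B at 10 µg as reference, or DMSO alone as negative control. Plates were incubated at 28 ± 2 °C for 7 days. Inhibition zone diameters (mm) were measured in triplicate and scored as 10–15, 16–21 or 22–28 mm.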

Aspergillus niger [2] = assay: Antifungal activity against Aspergillus niger at 300 ug/disk after 7 days by disk diffusion method; format: functional; conditions: 168 h, read-out: IZ; method in brief: as §2
Aspergillus flavus [3] = assay: Antifungal activity against Aspergillus flavus at 300 ug/disk after 7 days by disk diffusion method; format: functional; conditions: 168 h, read-out: IZ; method in brief: as §2
Candida albicans [4] = assay: Antifungal activity against Candida albicans MTCC 1637 at 10 ug/disk after 7 days by disk diffusion method; format: functional; conditions: MTCC 1637, 168 h, read-out: IZ
Aspergillus niger [5] = assay: Antifungal activity against Aspergillus niger at 10 ug/disk after 7 days by disk diffusion method; format: functional; conditions: 168 h, read-out: IZ
Aspergillus flavus [6] = assay: Antifungal activity against Aspergillus flavus at 10 ug/disk after 7 days by disk diffusion method; format: functional; conditions: 168 h, read-out: IZ

| Compound | MIC (Staphylococcus aureus) [µg/mL] | MIC (Bacillus subtilis) [µg/mL] | MIC (Streptococcus mutans) [µg/mL] | MIC (Escherichia coli) [µg/mL] | MIC (Pseudomonas aeruginosa) [µg/mL] | MIC (Salmonella typhi) [µg/mL] | zone of inhibition at 300 µg/disc (Candida albicans [1]) [mm] | zone of inhibition at 300 µg/disc (Aspergillus niger [2]) [mm] | zone of inhibition at 300 µg/disc (Aspergillus flavus [3]) [mm] | zone of inhibition at 10 µg/disc (Candida albicans [4]) [mm] | zone of inhibition at 10 µg/disc (Aspergillus niger [5]) [mm] | zone of inhibition at 10 µg/disc (Aspergillus flavus [6]) [mm] |
| --- | --- | --- | --- | --- | --- | --- | --- | --- | --- | --- | --- | --- |
| Cc1nnc(Cn2cnc3ccccc32)o1 | 16 (≈ 74.7 µM) | 16 (≈ 74.7 µM) | 16 (≈ 74.7 µM) | 16 (≈ 74.7 µM) | > 128 | 32 (≈ 149 µM) | 16 | 16 | 16 | – | – | – |
| CCc1nnc(Cn2cnc3ccccc32)o1 | 32 (≈ 140 µM) | 32 (≈ 140 µM) | 16 (≈ 70.1 µM) | 16 (≈ 70.1 µM) | > 128 | 64 (≈ 280 µM) | 10 | < 10 | 10 | – | – | – |
| Cc1nc2ccccc2n1Cc1nnc(-c2ccccc2Cl)o1 | – | – | 16 (≈ 49.3 µM) | > 128 | – | 32 (≈ 98.5 µM) | 16 | 16 | 16 | – | – | – |
| Cc1nnc(Cn2c(C)nc3ccccc32)o1 | 4 (≈ 17.5 µM) | 4 (≈ 17.5 µM) | 8 (≈ 35 µM) | 64 (≈ 280 µM) | 64 (≈ 280 µM) | 16 (≈ 70.1 µM) | 22 | 16 | 16 | – | – | – |
| Oc1ccccc1-c1nnc(Cn2cnc3ccccc32)o1 | 32 (≈ 109 µM) | – | – | 64 (≈ 219 µM) | 64 (≈ 219 µM) | 16 (≈ 54.7 µM) | – | – | – | – | – | – |
| COc1ccccc1-c1nnc(Cn2c(C)nc3ccccc32)o1 | 8 (≈ 25 µM) | 4 (≈ 12.5 µM) | 8 (≈ 25 µM) | 64 (≈ 200 µM) | 64 (≈ 200 µM) | 16 (≈ 49.9 µM) | 16 | 16 | 16 | – | – | – |
| ClCc1nnc(Cn2cnc3ccccc32)o1 | 16 (≈ 64.3 µM) | 32 (≈ 129 µM) | 16 (≈ 64.3 µM) | – | 32 (≈ 129 µM) | 64 (≈ 257 µM) | 16 | 10 | 10 | – | – | – |
| ClCCc1nnc(Cn2cnc3ccccc32)o1 | 16 (≈ 60.9 µM) | 16 (≈ 60.9 µM) | – | – | 32 (≈ 122 µM) | 64 (≈ 244 µM) | 16 | 16 | 10 | – | – | – |
| Cc1nc2ccccc2n1Cc1nnc(-c2ccccc2O)o1 | – | 16 (≈ 52.2 µM) | 8 (≈ 26.1 µM) | 32 (≈ 104 µM) | – | 32 (≈ 104 µM) | – | – | – | – | – | – |
| COc1ccc(-c2nnc(Cn3cnc4ccccc43)o2)cc1 | 16 (≈ 52.2 µM) | 32 (≈ 104 µM) | 16 (≈ 52.2 µM) | 64 (≈ 209 µM) | 32 (≈ 104 µM) | 32 (≈ 104 µM) | 16 | < 10 | < 10 | – | – | – |
| C[C@@H]1[C@H](O)[C@@H](C)/C=C/C=C/C=C/C=C/C=C/C=C/C=C/[C@H](O[C@@H]2O[C@H](C)[C@@H](O)[C@H](N)[C@@H]2O)C[C@@H]2O[C@](O)(C[C@@H](O)C[C@@H](O)[C@H](O)CC[C@@H](O)C[C@@H](O)CC(=O)O[C@H]1C)C[C@H](O)[C@H]2C(=O)O [AMPHOTERICIN B] | – | – | – | – | – | – | – | – | – | 22 | 22 | 22 |
| CC1(C)S[C@@H]2[C@H](NC(=O)[C@H](N)c3ccccc3)C(=O)N2[C@H]1C(=O)O [AMPICILLIN] | 2 (≈ 5.72 µM) | 2 (≈ 5.72 µM) | 2 (≈ 5.72 µM) | 4 (≈ 11.4 µM) | > 128 | > 128 | – | – | – | – | – | – |
| O=C(O)c1cn(C2CC2)c2cc(N3CCNCC3)c(F)cc2c1=O [CIPROFLOXACIN] | ≤ 1 | ≤ 1 | – | ≤ 1 | – | – | – | – | – | – | – | – |
